Assay outcomes: PubChem BioAssay, several laboratories
Only some compounds are listed: those with a hit (about 1.5% of all), similar ones and a draw of the others.
Hep lipid drop – modulators of hepatic lipid droplet formation | hit rate 0.4% among 240,000 | AML12 mouse hepatocytes, oleate lipid droplets, BODIPY imaging | AID 1656 | inhibition, % at 6.5 µM;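 active = lipid droplet intensity inhibited by at least 50%, with more than 500 cells counted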
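Assay system: AML12 hepatocytes (mouse); Probe or stimulus: oleic acid at 100 µM to induce lipid droplet formation; Dosing: compound at 6.5 µM only; Schedule: compound with oleate, overnight; Detection: fluorescence imaging, 20x objective, two fields per well; Measure: % inhibition of lipid droplet signal.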
TAG inh – triacylglycerol accumulation inhibition. hit rate 0.66% among 230,000. inhibition, % at 12.5 µM. H9c2 cells, Nile Red lipid (TAG) fluorescence; cells loaded with 200 µM oleic acid;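 active = pattern-corrected inhibition of lipid staining of at least 50% with the nuclear-stain viability signal not falling by more than 50%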
PPC-1+TRAIL kill – compounds killing PPC-1 cancer cells with TRAIL present (potentiator screen, no TRAIL-free arm) | AID 1443 | PPC-1 cells + TRAIL, ATPLite viability luminescence | cell killing (% activity), % at 4 µM or 5 µM | hit rate 0.41% among 220,000;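 active = cell killing above 50% in the first pass at 4 µM, then a duplicate retest at 5 µM averaging 50% or more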
Platelet DG rel – modulates dense granule release in human platelets. human platelet-rich plasma, SFLLRN dense granule ATP release, luminescence. inhibition, %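 (compounds screened at 7.5 µM in platelet-rich plasma)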. hit rate 0.22% among 300,000. AID 1663;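 active = mean replicate score, as percent of positive control, at or above 50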
STAT1 blocker – reduces IFN-gamma driven STAT1 reporter signal | inhibition, % at 5.5 µM | NIH 3T3 STAT1-luciferase reporter, luminescence | AID 920 | hit rate 0.35% among 200,000;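 active = inhibition above a set limit, the mean inhibition across all tested compounds plus 3 SD, cut at about 34% in these data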
STAT3 blocker – reduces IL-6 driven STAT3 reporter signal; U3A cells, IL-6 STAT3-luciferase reporter, luminescence; host cell line lacks STAT1; inhibition, % at 5.5 µM; hit rate 0.89% among 190,000; AID 862;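 active = inhibition above the mean inhibition across all screened compounds plus 3 SD, cut at about 44% in these data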
Numbers stand for hits.

`Cc1ccc(-c2cc(N)n(Cc3ccc(Cl)cc3)n2)cc1` gave TAG inh inactive, PPC-1+TRAIL kill inactive, Platelet DG rel inconclusive, STAT1 blocker inactive and STAT3 blocker 46.
For O=C(O)CSCC(=O)Nc1ccc(C2CCCCC2)cc1 the results were Hep lipid drop inconclusive, PPC-1+TRAIL kill inactive, Platelet DG rel inactive, STAT1 blocker 52 and STAT3 blocker 93.
Screening Cc1ccc(C(O)c2ncc(-c3ccccc3Cl)[nH]2)c(C)c1 (stereo unspecified) returned TAG inh inactive.
COc1ccc(/C=C2\SC(=S)N(CCC(=O)Nc3ccc(C(=O)O)cc3)C2=O)cc1 was read as Hep lipid drop inactive and Platelet DG rel inactive.
For CC1CCN(C(=O)c2ccc3c(c2)OCO3)CC1 the results were Hep lipid drop inactive, TAG inh inactive and Platelet DG rel inactive.
Screening COc1ccc(Br)cc1/C=C/C(=O)Nc1ccc2ccccc2c1 returned Hep lipid drop 52, PPC-1+TRAIL kill inactive, Platelet DG rel inactive, STAT1 blocker inactive and STAT3 blocker inactive.
For Cc1cc(OC(C)C(=O)NC2CC(C)(C)NC(C)(C)C2)c2c(C)c(C)c(=O)oc2c1 (stereo unspecified) the results were TAG inh inactive.
For CN(C)CCN(Cc1ccccc1)S(=O)(=O)c1ccc(-c2ccc(=O)[nH]n2)s1 the results were Hep lipid drop inactive and Platelet DG rel 51.3.
Screening CCOC(=O)N1CCC(NC(=O)CN2C(=O)CSc3nc(C)cc(C)c32)CC1 returned TAG inh inactive, PPC-1+TRAIL kill inactive, Platelet DG rel inactive, STAT1 blocker inactive and STAT3 blocker inactive.
For CCOC(=O)C1(C)CCCN(C(=O)c2c(-c3ccccc3)noc2C)C1 (stereo unspecified) the results were TAG inh inactive.
For CCc1c(C)c2ccc(OCC(=O)N(C)C)c(C)c2oc1=O the results were Hep lipid drop inactive, PPC-1+TRAIL kill inactive, Platelet DG rel inactive, STAT1 blocker inactive and STAT3 blocker inactive.
O=[N+]([O-])C1C(c2ccccc2)C12c1ccccc1-c1ccccc12 (stereo unspecified) was read as TAG inh inactive.
`Cn1cc(S(=O)(=O)N2CCc3ccccc32)cc1C(=O)Nc1ccc(Cl)cc1` gave Hep lipid drop inactive, TAG inh inactive and Platelet DG rel 62.
For Cc1cc(NC(=O)c2ccc3c(c2)OCO3)ccc1NC(=O)c1ccco1 the results were Hep lipid drop inactive, PPC-1+TRAIL kill inactive, Platelet DG rel 75, STAT1 blocker inactive and STAT3 blocker inactive.
For Nc1ccn([C@@H]2O[C@H](CNCc3ccc(N4CCNCC4)cc3)[C@@H](O)[C@H]2O)c(=O)n1 the results were TAG inh inactive.
Screening CC(O)(c1cccc(F)c1)c1nc(-c2cnc3ccccc3c2)cs1 (stereo unspecified) returned TAG inh inactive.
Cc1ccccc1-n1cnc2cc(NCc3cccs3)ccc21 was read as PPC-1+TRAIL kill inactive, Platelet DG rel inactive, STAT1 blocker inactive and STAT3 blocker inactive.
Screening CC(C)(C)n1nc(-c2ccc(Cl)cc2)c2c(N)ncnc21 returned TAG inh inactive, PPC-1+TRAIL kill inactive, Platelet DG rel 72, STAT1 blocker inactive and STAT3 blocker inactive.
Screening Cc1csc(NC(=O)c2ccc(OCC3CCCO3)cc2)n1 (stereo unspecified) returned Hep lipid drop inactive, TAG inh inactive, PPC-1+TRAIL kill inactive, Platelet DG rel inactive, STAT1 blocker 60 and STAT3 blocker 61.
Screening CCc1nc2c(OCc3ccc(Cl)cc3)cccn2c1N(C)C(=O)c1ccncc1 returned TAG inh inactive.
For COc1ccc(NC(=O)/C(Cl)=C(/Cl)S(=O)Cc2ccc(Cl)cc2)cn1 (stereo unspecified) the results were Hep lipid drop inactive, TAG inh 88, PPC-1+TRAIL kill inactive, STAT1 blocker inactive and STAT3 blocker inactive.
For c1ccc2c(c1)[nH]c1c(N3CCSCC3)ncnc12 the results were TAG inh inactive, STAT1 blocker 38 and STAT3 blocker inactive.
